# Results as given in article PMC6217654 (ACS Omega, 2018).
# Key:
# CYP2C8 = biological target: T1, CYP2C8 (Homo sapiens, UniProt P10632); assay: Direct CYP inhibition, CYP2C8; type: in vitro ADME
# T1 sequence (P10632 1-490): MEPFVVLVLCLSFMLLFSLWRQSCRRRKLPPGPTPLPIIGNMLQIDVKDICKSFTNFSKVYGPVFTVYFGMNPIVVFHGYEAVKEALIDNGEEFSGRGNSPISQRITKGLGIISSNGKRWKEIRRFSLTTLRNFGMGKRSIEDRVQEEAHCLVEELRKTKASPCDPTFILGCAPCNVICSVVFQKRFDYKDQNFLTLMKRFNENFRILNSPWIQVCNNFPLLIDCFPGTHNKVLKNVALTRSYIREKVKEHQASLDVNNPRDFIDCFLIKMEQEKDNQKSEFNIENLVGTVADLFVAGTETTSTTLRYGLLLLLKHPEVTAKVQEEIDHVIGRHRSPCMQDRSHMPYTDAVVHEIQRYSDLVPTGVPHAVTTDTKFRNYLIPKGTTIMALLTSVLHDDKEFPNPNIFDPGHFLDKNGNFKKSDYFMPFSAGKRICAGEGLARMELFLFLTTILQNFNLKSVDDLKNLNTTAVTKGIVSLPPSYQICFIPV
# [1] = tested on: CYP1A2, CYP2A6, CYP2B6, CYP2C9, CYP2C19, CYP2D6, CYP2E1, CYP3A4/5, CYP4A11; assay: Direct CYP inhibition, 10 CYP enzymes; type: in vitro ADME; settings: human
# [2] = tested on: CYP1A2, CYP2A6, CYP2B6, CYP2C8, CYP2C9, CYP2C19, CYP2D6, CYP2E1, CYP3A4/5, CYP4A11; assay: Direct CYP inhibition, 10 CYP enzymes; type: in vitro ADME; settings: human
# [3] = PK of TRH and 79 after oral administration to fasted conscious rats; type: in vivo, rat
# Outline: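 Male Wistar rats (10–11 weeks, 230–274 g, n ≥ 4), fasted from the evening before dosing to the 12 h sample. Jugular cannula placed under isoflurane 2–3 days before. Single p.o. dose of 40 mg/4 mL/kg in saline. Heparinized blood (~0.3 mL) drawn via cannula; plasma deproteinized with methanol; HPLC with UV absorbance detection. Cmax, Tmax, AUC0–8h given as mean ± SD.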
# rats = assay: Acute lethal dose, single oral administration in rats; type: in vivo, rat
# [4] = tested on: reserpine-induced hypothermia mice; assay: Antagonistic effect on reserpine-induced hypothermia in mice; type: in vivo; settings: p.o.
# Outline: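 Male ddY mice (bought at 6 weeks, 1-week quarantine, ~25 °C). Reserpine 3 mg/kg s.c.; mice with rectal temperature ≤30 °C about 18 h later were used. Test compound in saline p.o. at 5 μmol/kg, TRH at 50 μmol/kg, saline controls. Rectal temperature by thermistor before and up to 7 h post-dose. Trapezoidal AUC0–7h, with saline AUC subtracted. Mean ± SD, ≥3 animals.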
# human TRH-R = settings: read-out: Ki for human TRH-R; in vitro binding, reported previously; cited from earlier work
# [5] = Stability in rat plasma, cerebrum and cerebellum homogenate at 37 °C; type: in vitro ADME; settings: for compound remaining, cerebellum: rat cerebellum homogenate; for compound remaining, cerebrum: rat cerebrum homogenate; for compound remaining, plasma: rat plasma
# plasma TSH level = assay: TSH releasing activity after oral administration in rats; type: in vivo; settings: rat
# Outline: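 Male Sprague-Dawley rats (258–320 g, n ≥ 4, fed), dosed p.o. at 0.1 or 1 mg/2 mL/kg in water. Blood taken by decapitation at scheduled times, clotted 30 min at 25 °C, centrifuged for serum. TSH measured by [125I] rat TSH assay kit with magnetic separation. Mean ± SD.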
# [6] = tested on: rats with Ara-C-induced cerebellar damage; assay: Ara-C-induced cerebellar ataxia in rats, open field fall index; type: in vivo, rat; settings: 79 10 and 30 mg/kg p.o. once daily for 7 days, vs control
# [7] = male, Wistar, rat, plasma, po, 40 mg/kg
smiles,measurement,setting,value
"C[C@@H]1OC(=O)N[C@@H]1C(=O)N[C@@H](Cc1cscn1)C(=O)N1CCC[C@H]1C [Compound 79, 1-{N-[(4S,5S)-(5-Methyl-2-oxooxazolidine-4-yl)carbonyl]-3-(thiazol-4-yl)-L-alanyl}-(2R)-2-methylpyrrolidine trihydrate]",inhibition at 300 μM,CYP2C8,~20%
same,inhibition at 300 μM,[1],≤ 10%
same,inhibition at 300 μM,[2],≤ 50%
same,Cmax and AUC0–8h relative to TRH,"[3]; fasted rats, p.o. 40 mg/kg",over 12 times
same,AUC(0-t),[3]; [7],817 ± 349 ng·h/mL
same,Cmax,[3]; [7],636 ± 232 ng/mL
same,Tmax,[3]; [7],15 min
same,acute lethal dose,rats,over 2000 mg/kg
same,rectal temperature compared with saline levels,"[4]; 79 5 μmol/kg from 2 to 7 h, TRH 50 μmol/kg from 0 to 7 h",> 2.5 °C
same,rectal temperature ΔAUC0–7h = AUC0–7h(compounds) – AUC0–7h(saline),"[4]; reserpine-induced hypothermia mice, TRH 50 μmol/kg, 79 5 μmol/kg",28.0 ± 4.3 °C·h
same,rectal temperature AUC0–7h,"[4]; reserpine-induced hypothermia mice, TRH 50 μmol/kg, 79 5 μmol/kg, mean ± SD",233.4 ± 4.3 °C·h
same,Ki,human TRH-R,702 nM
same,"compound remaining, cerebellum",[5]; 15 min,100 ± 0.0%
same,"compound remaining, cerebellum",[5]; 30 min,99.9 ± 0.0%
same,"compound remaining, cerebellum",[5]; 60 min,99.7 ± 0.0%
same,"compound remaining, cerebellum",[5]; 120 min,99.6 ± 0.1%
same,"compound remaining, cerebellum",[5]; 180 min,99.5 ± 0.1%
same,"compound remaining, cerebrum",[5]; 15 min,100.2 ± 0.2%
same,"compound remaining, cerebrum",[5]; 30 min,100.2 ± 0.1%
same,"compound remaining, cerebrum",[5]; 60 min,100.3 ± 0.1%
same,"compound remaining, cerebrum",[5]; 120 min,99.9 ± 0.1%
same,"compound remaining, cerebrum",[5]; 180 min,99.7 ± 0.1%
same,"compound remaining, plasma",[5]; 15 min,100 ± 0.1%
same,"compound remaining, plasma",[5]; 30 min,99.8 ± 0.1%
same,"compound remaining, plasma",[5]; 60 min,99.6 ± 0.3%
same,"compound remaining, plasma",[5]; 120 min,99.8 ± 0.2%
same,"compound remaining, plasma",[5]; 180 min,99.8 ± 0.1%
same,plasma TSH level,"plasma TSH level; p.o. 0.1 mg/kg, at 0.5 h",46.8 ng/mL
same,plasma TSH level,"plasma TSH level; p.o. 1 mg/kg, at 0.5 h",80.4 ng/mL
same,plasma TSH level,"plasma TSH level; p.o. 0.1 and 1 mg/kg, at 24 h",recovered to vehicle levels
same,fall index,[6],significant decrease
